Bioassay records from PubChem BioAssay.
APP 5UTR inh – APP translation inhibition; SH-SY5Y APP 5'UTR-luciferase reporter, luminescence; inhibition, % at 2 µM; 190,000 compounds, 0.82% hits;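 active = inhibition above a set limit, derived from the sample mean plus 3 SD, cut at about 45% in these data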
b-catenin transl – modulators of beta-catenin nuclear translocation; HeLa beta-catenin nuclear translocation, immunofluorescence imaging; nuclear translocation activity, % at 5 µM; 190,000 compounds, 0.3% hits;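 active = nuclear translocation activity above 50% at 5 µM, with a well cell count of 50 or more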;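 also: per-cell ratio of nuclear to cytoplasmic median beta-catenin stain intensity; plate controls were DMSO negative control for no effect and GSK-3 inhibitor IX positive control for full effect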
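Assay system: human HeLa cells, native beta-catenin; doses: 5 µM primary, 0.02–20 µM confirmation; incubation: compound treatment 24 h, 37°C, 5% CO2; technique: fluorescence imaging of beta-catenin antibody stain plus DAPI; measure: % activation, nuclear-to-cytoplasmic median beta-catenin signal ratio per cell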
L major viab – inhibitors of Leishmania major promastigote growth | 200,000 compounds, 9% hits | AID 1063 | Leishmania major promastigotes, resazurin fluorescence viability | inhibition, % at 10 µM; in the data active = inhibition above about 50%;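 also: promastigotes grown with compound for 44 hours at 28 °C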
BaF3 tox – reduces parental Ba/F3 cell viability, JAK2V617F counter-screen | CellTiter-Glo ATP luminescence | inhibition, % at 5.6 µM | AID 1486 | 220,000 compounds, 1.1% hits;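 active = inhibition above a per-campaign cutoff, the mean inhibition of all tested compounds plus 3 SD, cut at about 27% in these data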;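 also: 0% = DMSO wells and 100% = JAK Inhibitor I control wells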
MT stabilize HCS – microtubule stabilization, imaging screen; HeLa tubulin immunostaining HCS, 24 h; share of cells brighter than vehicle mean+2SD; % tubulin-high responders, % at 10 µM; 200,000 compounds, 0.83% hits;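 active = plate Z-score above 3 for both tubulin-high and condensed-nucleus cell shares, with cell loss under 80%, at 10 µM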;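 also: anti alpha tubulin signal scored within the nucleus-defined area of each cell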
Ba/F3 V617F tox – loss of viability in JAK2V617F-driven Ba/F3 cells; 220,000 compounds, 1.1% hits; Ba/F3 EpoR-JAK2V617F viability, ATP luminescence; AID 1446; inhibition, % at 5.6 µM;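 active = inhibition above the campaign mean plus 3 SD over all tested compounds, cut at about 24% in these data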;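 also: cytokine-independent growth of Ba/F3 cells driven by EpoR plus mutant JAK2; 0% = DMSO-treated cells and 100% = JAK inhibitor I control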
* = called active by the depositor. Sampled rows, rich in hits. Any-hit rate of the full collection: about 9.6%.

For CCO[C@H]1OC(C(=O)Nc2ccccc2)=C[C@@H](C)[C@@H]1CCCO the results were APP 5UTR inh 2, b-catenin transl -3, L major viab -6, BaF3 tox 0, MT stabilize HCS 2 and Ba/F3 V617F tox -1.
`O=C1c2oc3ccccc3c(=O)c2C(c2ccc(O)cc2)N1c1nccs1` (centres undefined) gave APP 5UTR inh -9, b-catenin transl 0, L major viab 1, BaF3 tox 7, MT stabilize HCS 3 and Ba/F3 V617F tox -1.
`CC1C2CC(C/C2=N/NC(=O)c2cccs2)C1(C)C` (centres undefined) gave APP 5UTR inh -28, L major viab 95*, BaF3 tox 10, MT stabilize HCS 4 and Ba/F3 V617F tox -2.
`COC(=O)c1cc(-c2ccc(S(=O)(=O)N3CCCC(C)C3)cc2)c(C(F)(F)F)s1` (centres undefined) gave b-catenin transl -1, BaF3 tox -3 and Ba/F3 V617F tox -2.
For CCOC(=O)c1ccc2c(c1)NCc1cccc(OC)c1O2 the results were b-catenin transl 0, BaF3 tox -4 and Ba/F3 V617F tox 1.
Cc1cc2c(c(=O)o1)C(Cc1ccccc1)C(C#N)=C(N)O2 (centres undefined) was read as APP 5UTR inh -5, L major viab -3, BaF3 tox 3, MT stabilize HCS 3 and Ba/F3 V617F tox -1.
`COC(=O)C1(O)CC(C(C)C)=NN1C(=O)c1ccccc1` (centres undefined) gave APP 5UTR inh -3, b-catenin transl -1, L major viab -4, BaF3 tox 6, MT stabilize HCS 5 and Ba/F3 V617F tox 0.
`O=S(=O)(c1ccc(F)cc1)N1CN(Cc2ccco2)c2nc3ccccc3nc21` gave APP 5UTR inh -21, b-catenin transl -2, L major viab 97*, BaF3 tox 2, MT stabilize HCS 2 and Ba/F3 V617F tox 2.
For O=C(C[n+]1cc(-c2ccccc2)n2c1CCCCC2)c1ccc(Br)cc1 the results were APP 5UTR inh 7, b-catenin transl 0, L major viab 99*, BaF3 tox 73*, MT stabilize HCS 3 and Ba/F3 V617F tox 61*.
Screening O=C(Nc1ccccc1F)c1ccc([N+](=O)[O-])s1 returned APP 5UTR inh -13, b-catenin transl -2, L major viab 100*, BaF3 tox 7, MT stabilize HCS 3 and Ba/F3 V617F tox 3.
CC1(C)Cc2c(c(N3CCCC3)nc3sc4c(N5CCN(CCO)CC5)ncnc4c23)CO1 was read as APP 5UTR inh 7, b-catenin transl -2, L major viab 74*, BaF3 tox 5, MT stabilize HCS 4 and Ba/F3 V617F tox 2.
Screening Cn1nc(C(F)(F)F)cc1C(=O)NC1CCCCCC1 returned APP 5UTR inh -18, L major viab 4, BaF3 tox 4, MT stabilize HCS 2 and Ba/F3 V617F tox 0.
Cc1ccc(Cl)cc1NC(=O)C(Cc1ccccc1)N1C(=O)C2C3CCC(C3)C2C1=O (centres undefined) was read as APP 5UTR inh 4, b-catenin transl 0, L major viab 18, BaF3 tox 2, MT stabilize HCS 4 and Ba/F3 V617F tox -2.
For COc1ccc(C(=O)/C=C/c2ccc(OC3CSC3)cc2)cc1OC the results were APP 5UTR inh -9, b-catenin transl 0, L major viab 12, BaF3 tox 3, MT stabilize HCS 5 and Ba/F3 V617F tox -3.
For CCN(CC)CCNC(=S)Nc1ccc2nc(N3CCCC3)cc(C)c2c1 the results were APP 5UTR inh -1, b-catenin transl 2, L major viab 86*, BaF3 tox 1, MT stabilize HCS 4 and Ba/F3 V617F tox 1.
Screening CCOc1ccccc1N(CC(=O)Nc1cc(OC)ccc1OC)S(C)(=O)=O returned APP 5UTR inh -1, b-catenin transl -6, L major viab 84*, BaF3 tox 4, MT stabilize HCS 1 and Ba/F3 V617F tox -1.
Screening Cc1nnc(SCC(=O)NC(=O)Nc2ccc3c(c2)OCCO3)n1N returned b-catenin transl 1, BaF3 tox 7 and Ba/F3 V617F tox -1.
`COc1cccc(/C=N/NC(=O)c2ccc(CN3c4cccc5cccc(c45)S3(=O)=O)cc2)c1` gave APP 5UTR inh 10, b-catenin transl 1, L major viab 82*, BaF3 tox 0, MT stabilize HCS 3 and Ba/F3 V617F tox -3.
Screening COc1ccc(N2CCN(C(=O)CCn3nnc4ccccc43)CC2)cc1 returned APP 5UTR inh -1, b-catenin transl 2, L major viab 89*, BaF3 tox 5, MT stabilize HCS 4 and Ba/F3 V617F tox 0.
`O=C(c1ccccc1NS(=O)(=O)c1ccc(Cl)cc1)N1CCc2ccccc21` gave APP 5UTR inh -14, b-catenin transl -3, L major viab -5, BaF3 tox 1, MT stabilize HCS 7 and Ba/F3 V617F tox -5.
`O=C(O)Cc1ccc(NC(=O)c2ccc(NC(=O)c3ccco3)cc2)cc1` gave APP 5UTR inh 2, L major viab -5, BaF3 tox 2, MT stabilize HCS 4 and Ba/F3 V617F tox -5.
Cc1ccc(O)c(NC(=O)C2CC(c3c(F)cccc3Cl)=NO2)c1 (centres undefined) was read as APP 5UTR inh -12, b-catenin transl 6, L major viab -5, BaF3 tox 1, MT stabilize HCS 4 and Ba/F3 V617F tox 0.
CCN(c1ccccc1)S(=O)(=O)c1ccc(C(=O)OC(C)C(=O)NCCC2=CCCCC2)cc1 (centres undefined) was read as APP 5UTR inh -6, b-catenin transl -2, L major viab 96*, BaF3 tox 6, MT stabilize HCS 3 and Ba/F3 V617F tox 0.
For CC(=O)Nc1ccc2nc(C3CC3)n(Cc3ccc(Cl)cc3)c(=O)c2c1 the results were APP 5UTR inh -106, b-catenin transl 0, L major viab 84*, BaF3 tox 9, MT stabilize HCS 3 and Ba/F3 V617F tox 2.
Screening c1cncc(-c2nc(NCCCn3ccnc3)c3ccccc3n2)c1 returned APP 5UTR inh 11, b-catenin transl -1, L major viab -2, BaF3 tox 5, MT stabilize HCS 3 and Ba/F3 V617F tox -2.
`CCc1c(O)nc(SCC(=O)N(CC)CC)[nH]c1=O` gave APP 5UTR inh 10, b-catenin transl 0, L major viab -3, BaF3 tox 4, MT stabilize HCS 3 and Ba/F3 V617F tox 2.
For Cc1ccc(Oc2ncccc2C(=O)NCC(=O)O)cc1 the results were b-catenin transl -2, BaF3 tox 0 and Ba/F3 V617F tox -2.
CC(C)(C)c1nnc(N/N=C/c2ccccc2O)n(N)c1=O was read as APP 5UTR inh 76*, b-catenin transl 4, L major viab 98*, BaF3 tox 1, MT stabilize HCS 10 and Ba/F3 V617F tox -3.
